# Experimental data reported in ChEMBL document CHEMBL4680095, “Potent Antitumor Activities and Structure Basis of the Chiral β-Lactam Bridged Analogue of Combretastatin A-4 Binding to Tubulin” (J Med Chem, 2016).
# Activity calls are given as the source filed them. The rule behind the calls is not given here.
# Experiments:
# [1] = test system: A2780; test: Growth inhibition of human A2780 cells; format: functional, cell-based
# [2] = test system: MDA-MB-231; test: Growth inhibition of human MDA-MB-231 cells; format: functional, cell-based
# [3] = test system: SK-OV-3; test: Growth inhibition of human SK-OV-3 cells; format: functional, cell-based
# [4] = test system: HeLa; test: Growth inhibition of human HeLa cells; format: functional, cell-based
# [5] = Inhibition of pig brain tubulin polymerization incubated for 20 mins by spectrophotometry; format: tissue-based, Sus scrofa
# [6] = test system: A2780; test: Antitumor activity against human A2780 cells xenografted in Balb/C mouse assessed as inhibition of tumor growth at 12.5 mg/kg, ip dosed once every 2 days; format: functional, organism-based; settings: time 2.0 day
# Outline: (§1)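 Xenograft model built by subcutaneous inoculation of A2780 cells into female Balb/C nude mice, then treated at 12.5 mg/kg. Read-outs named per line: tumor growth, main organs examined for abnormalities, body weight monitored.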
# [7] = Toxicity in Balb/C mouse xenografted with human A2780 cells assessed as induction of body weight loss at 12.5 mg/kg, ip dosed once every 2 days; format: organism-based; settings: in vivo, 48 h, time 2 day; outline: as §1
# [8] = Toxicity in Balb/C mouse xenografted with human A2780 cells assessed as induction of abnormalities of visceral organs at 12.5 mg/kg, ip dosed once every 2 days; format: organism-based; settings: in vivo, 48 h, time 2 day; outline: as §1
# [9] = Toxicity in Balb/C mouse; settings: in vivo
SMILES,IC50 [1],IC50 [2],IC50 [3],IC50 [4],IC50 [5],TGI [6],Activity [7],Activity [8],LD50 [9]
COc1ccc([C@H]2[C@@H](C)C(=O)N2c2cc(OC)c(OC)c(OC)c2)cc1O,31 nM,56 nM,57 nM,63 nM,3500 nM,Active,Non-Toxic,Non-Toxic,> 500 mg/kg
C=C1C(=O)N(c2cc(OC)c(OC)c(OC)c2)[C@H]1c1ccc(OC)c(O)c1,115 nM,308 nM,114 nM,243 nM,6600 nM,–,–,–,–
COc1ccc(/C=C\c2cc(OC)c(OC)c(OC)c2)cc1O [COMBRETASTATIN A4],–,–,–,–,1320 nM,–,–,–,–
C=C1C(=O)N(c2cc(OC)c(OC)c(OC)c2)[C@@H]1c1ccc(OC)c(O)c1,4600 nM,> 10000 nM,3500 nM,5500 nM,> 100000 nM,–,–,–,–
COc1cc2c(c(OC)c1OC)-c1ccc(OC)c(=O)cc1[C@@H](NC(C)=O)CC2 [COLCHICINE],–,–,–,–,–,–,–,–,4 mg/kg
